SKKanGAS inh = SKKanGAS growth inhibition; S. pyogenes SKKanGAS, kanamycin growth, BacTiter-Glo, 6 h; inhibition, % at 7.5 µM; hit rate 1.3% among 300,000; AID 1662;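 active = mean replicate score, as percent of positive control median, at least 50; inconclusive = mean below 50 but one replicate at or above 50; inactive = mean and every replicate below 50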;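 note: strain carries kanamycin resistance gene driven by streptokinase promoter and grows in 40 µg/ml kanamycin; loss of luminescence reflects streptokinase promoter inhibition or plain growth inhibition; 0% = median of DMSO wells and 100% = positive control at its reference dose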
CSC inhib = cancer stem cell inhibition; cancer stem cell-like cells viability, luminescence; inhibition, % at 7.5 µM; hit rate 1.1% among 300,000; in the data active = inhibition above about 75%; inconclusive = no clear call, values can overlap the other calls; tested in HMLE shEcad cells
T cruzi repl = blocks replication of Trypanosoma cruzi | T. cruzi beta-gal in NIH3T3, luminescence, 90 h | inhibition, % (no concentration beside the values) | hit rate 1.4% among 300,000;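 active = mean inhibition across valid replicates above about 55%, limit read from the data; inconclusive = mean below that limit but half or more replicates reach it; inactive = mean below it, under half of replicates reach it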;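 note: signal also drops with host cell toxicity which is not excluded here; 0% = plate median of DMSO wells and 100% = zero luminescence signal; higher percent means less beta-gal luminescence so fewer parasites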
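System – NIH/3T3 host cells with β-galactosidase reporter T. cruzi · Doses – single 50 nL compound addition per well in DMSO · Reagent – 5000 T. cruzi trypomastigotes/well · Medium – Low-serum DMEM with 2% FBS · Timing – ≥90 h infection period, 3 h prior cell attachment · Evaluation – parasite load inhibition, % · Technique – GalScreen luminescence, 60 min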
Mdm2-MdmX inh = inhibitors of human Mdm2/MdmX interaction; AID 485346; SaOS-2 split-luciferase Mdm2/MdmX complementation, luminescence; inhibition, % at 8 µM; hit rate 3% among 330,000;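 active = inhibition of at least 50% at 8 µM in the primary screen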
Target sequence (O15151 whole entry, looked up): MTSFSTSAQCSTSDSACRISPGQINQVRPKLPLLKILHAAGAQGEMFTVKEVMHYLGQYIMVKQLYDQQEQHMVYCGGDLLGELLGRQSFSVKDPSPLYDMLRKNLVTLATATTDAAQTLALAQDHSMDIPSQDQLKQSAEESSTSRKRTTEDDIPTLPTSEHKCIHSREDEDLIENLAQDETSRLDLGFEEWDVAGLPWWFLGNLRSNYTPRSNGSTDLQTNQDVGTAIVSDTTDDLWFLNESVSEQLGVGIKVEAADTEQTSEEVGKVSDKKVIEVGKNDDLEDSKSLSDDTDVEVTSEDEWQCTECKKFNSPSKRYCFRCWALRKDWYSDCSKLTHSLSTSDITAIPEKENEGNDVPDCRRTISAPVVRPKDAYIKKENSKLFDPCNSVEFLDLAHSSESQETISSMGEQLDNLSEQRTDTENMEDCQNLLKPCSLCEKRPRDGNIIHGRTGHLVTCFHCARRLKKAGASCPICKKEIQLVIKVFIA
Target sequence (Q00987 whole entry, looked up): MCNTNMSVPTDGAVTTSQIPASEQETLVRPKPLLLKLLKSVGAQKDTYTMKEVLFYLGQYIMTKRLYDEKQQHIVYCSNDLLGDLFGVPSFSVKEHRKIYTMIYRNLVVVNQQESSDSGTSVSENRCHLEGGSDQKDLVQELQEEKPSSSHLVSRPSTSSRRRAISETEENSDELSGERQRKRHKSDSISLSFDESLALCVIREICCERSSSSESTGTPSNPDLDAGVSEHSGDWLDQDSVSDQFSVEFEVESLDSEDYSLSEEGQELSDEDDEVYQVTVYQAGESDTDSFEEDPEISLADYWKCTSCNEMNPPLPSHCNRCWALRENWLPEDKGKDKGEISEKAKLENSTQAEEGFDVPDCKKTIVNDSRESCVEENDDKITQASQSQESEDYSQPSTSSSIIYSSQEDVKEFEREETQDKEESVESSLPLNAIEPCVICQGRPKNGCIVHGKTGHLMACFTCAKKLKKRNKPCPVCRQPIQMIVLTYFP
L major viab = reduces viability of Leishmania major promastigotes. inhibition, % at 10 µM. resazurin fluorescence viability. hit rate 9% among 200,000; in the data active = inhibition above about 50%;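 note: promastigotes grown with compound for 44 hours at 28 °C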
Beta cell apopt = beta cell apoptosis inhibition; AID 435005; protection from apoptosis, % (no concentration beside the values); INS-1E cytokine-induced death, ATP luminescence, 48 h; percent of positive-control rescue, neutral wells zero; hit rate 0.8% among 300,000;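 active = Every replicate reaches about 75%, or at least half do and their mean reaches it too, limit read from the data; inconclusive = At least half of replicates reach the limit but their mean does not; inactive = Under half of replicates reach the limit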;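 note: 0% = cytokine-treated negative control wells and 100% = positive control rescue; higher means more ATP so stronger rescue from cytokine killing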
Lmaj promast 1uM = L. major promastigote growth inhibition, 1 uM repeat. shares compounds with L major viab. inhibition, % at 1 µM. resazurin fluorescence, 48 h. AID 1258. hit rate 13% among 1,100;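 active = inhibition above about 50% in both repeat tests, limit read from the data; inconclusive = one repeat under the set limit, the other over it; inactive = both repeats under the set limit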
* hit, by the source's call; ? = inconclusive; / = no result given. Hits are enriched below; roughly 9.4% of the tested compounds scored in any of these assays.

SMILES	SKKanGAS inh	CSC inhib	T cruzi repl	Mdm2-MdmX inh	L major viab	Beta cell apopt	Lmaj promast 1uM
CCn1c(C)cc(/C=C2/NC(=O)N(Cc3ccccc3F)C2=O)c1C	6.7	-2.3	9.2	-5.5	-5.7	0.2	/
Cc1cccc2sc(N(CCCN(C)C)C(=O)c3cc4ccccc4oc3=O)nc12	-2.7	-28.4	46.1	-5.1	9.8	-3.5	/
C=CCC1(O)C(=O)N2C(=C1C(=O)OCC)c1ccc3ccccc3c1CC2(C)C (stereo not given)	-0.6	-3.7	1.4	7.0	53.4*	-11.6	-18.5
Cc1cccc(NC(=O)CSc2nnc(C)c(C)n2)c1	1.4	-1.7	9.8	10.6	/	-2.6	/
COc1ccc(C(=O)NCC(=O)OCc2ccc(F)cc2)cc1	-2.5	-4.3	-3.9	25.8	-9.0	0.1	/
COc1cc2c(cc1OC)C(c1ccccc1)N(S(C)(=O)=O)CC2 (stereo not given)	-0.1	-4.7	7.6	-24.8	-3.7	-2.3	/
O=Cc1ccc(OC2OCCOC2Oc2ccc(C=O)cc2)cc1 (stereo not given)	-0.1	-12.9	-8.1	9.9	53.2*	-1.9	1.5
C/C(CCN1CCc2nc(-c3ccccc3)c(-c3ccccc3)cc2C1)=N\O[C@@H](C)c1cc(-c2c(C)cc(C)cc2C)no1	7.6	78.3*	27.5	32.6	83.3*	35.5	-12.4
CC(C)(C)C1CCc2sc(-c3nnc(CCl)o3)cc2C1 (stereo not given)	12.0	-5.5	39.2	22.2	90.5*	-8.9	-2.1
CN(C)CCCN1c2ccccc2CCc2ccc(Cl)cc21	2.1	8.4	8.5	38.3	98.8*	-1.4	19.7
CCc1cc2c(nc1CC)CCN(CC/C(C)=N/O[C@@H](C)c1cc(-c3c(C)cc(C)cc3C)no1)C2	10.7	30.1	45.4	17.2	91.8*	47.0	-15.0
CCOC(=O)N1CCN(S(=O)(=O)c2ccc(C(=O)N(CCN(CC)CC)c3nc4ccc(C)cc4s3)cc2)CC1	1.9	-3.8	38.2	9.2	/	-5.3	/
CCN(CC)C(=O)CSc1nnc2nnc3cc(C)ccc3n12	4.3	10.7	40.7	35.2	/	-18.6	/
CS(=O)(=O)c1ccc(S(=O)CC(=O)OCc2ccccc2)c([N+](=O)[O-])c1 (stereo not given)	-3.9	/	56.1*	/	57.3*	/	40.3
Cc1ccc2c(c1)c(=O)c1c3n2CCN(C(=O)CCl)C3CC1 (stereo not given)	-1.5	-9.3	-5.6	24.9	100.4*	-13.1	57.4*
CCOC(=O)c1cc2c(ccn2C)n1CC(=O)N1CCN(c2ccc(F)cc2)CC1	-4.5	/	19.1	-12.1	-3.8	/	/
COCCCC/C(=N\OCCN)c1ccc(C(F)(F)F)cc1	-2.2	-7.1	21.3	4.5	80.2*	6.2	-1.3
O=C(c1cccc(Br)c1)c1cn(-c2ccccc2)nc1C(=O)c1ccccc1	8.3	12.2	30.8	19.9	87.7*	/	6.6
CCOC(=O)c1cnc2ccc(C)cc2c1Sc1ccc(F)cc1	-11.1	14.5	1.5	20.6	69.8*	-12.3	-17.1
N#Cc1ccccc1OCC(=O)NNC(=O)CNC(=O)c1ccc(Br)o1	/	-13.2	/	-4.0	/	-6.5	/
COc1cc(/C=C(\C#N)c2nc3ccc(C)cc3[nH]2)cc([N+](=O)[O-])c1O	/	/	/	/	4.7	/	/
Cc1ccc(S(=O)(=O)c2ccc(NN)cc2)cc1	/	/	/	/	96.9*	/	-9.6
Cc1ccc(/C=C\c2nccc3c2[nH]c2ccccc23)cc1	46.5	83.2*	7.8	23.7	68.1*	4.6	20.6
NC(=O)C1CCN(c2ncccc2[N+](=O)[O-])CC1	4.4	-9.3	3.7	4.3	-5.1	-2.8	/
Cc1ccc2c(c1)CCCN2C(=O)c1cc(C)on1	-10.4	-0.7	0.4	4.6	/	2.1	/
SMILES	SKKanGAS inh	CSC inhib	T cruzi repl	Mdm2-MdmX inh	L major viab	Beta cell apopt	Lmaj promast 1uM
Cn1c2ccccc2n2c(=O)c(Cl)c(-c3ccccc3)c(C#N)c12	-2.6	5.6	33.4	14.4	61.6*	-0.1	0.2
CC(NC(=O)c1cccc(F)c1)C1CC2CCC1C2 (stereo not given)	-2.4	-13.0	23.2	-11.8	/	-3.2	/
CC(Sc1nccn1C)C(=O)Nc1ccc(Cl)cn1 (stereo not given)	-7.9	-8.9	-5.0	10.9	/	-4.7	/
Brc1cccc(-c2nnc3sc(CNC4CCCC4)cn23)c1	-2.3	-0.8	-2.1	-26.9	84.8*	-6.8	?
COc1cccc(NC(=O)CCc2nc(-c3ccccc3F)no2)c1	-3.8	-21.0	-21.1	6.1	-0.3	-2.0	/
COC(CNC(=O)c1cccc(-n2c(=S)[nH]c3cc(Cl)ccc3c2=O)c1)OC	-2.0	-1.9	-12.8	4.5	-7.5	-1.5	/
O=c1sc(Nc2ccccc2)nc2ccsc12	1.1	-5.3	-10.7	-48.5	100.0*	2.3	-16.4
CN(CC(O)COC(c1ccccc1)c1ccccc1)C1CCCCC1 (stereo not given)	-3.3	-11.8	38.1	11.4	18.5	11.9	/
COc1ccc2sc(-c3ccccc3OC)c(-c3ccc(OCCN(C)C)cc3)c2c1	/	/	/	11.1	/	/	/
Cc1ccc(C(=O)OCC(=O)c2ccc(Cl)s2)s1	5.8	9.9	-10.4	-12.2	92.4*	-0.3	-8.2
COc1ccc(C2SCC(=O)N2c2nnc(C34CC5CC(CC(C5)C3)C4)s2)cc1 (stereo not given)	7.4	-7.4	16.5	30.5	98.4*	-1.7	-10.1
CNCCCN1c2ccccc2CCc2ccccc21	-0.1	-0.8	23.4	40.6	82.4*	5.4	-1.0
Cc1cc(NC(=O)CN2CCCCC2)n(-c2ccccc2)n1	-0.1	-1.5	10.8	-1.3	/	0.8	/
CC(C)CCNC(=O)CNC(=S)N(Cc1ccccc1)Cc1cccnc1	-2.6	11.6	61.0*	6.7	32.3	-3.1	/
CCOC(=O)c1cc2c(=O)n3cccc(C)c3nc2n(Cc2cccnc2)c1=N	/	/	/	/	28.2	/	/
COc1ccc(C(=O)Nc2cc(S(=O)(=O)N3CCCCC3)ccc2OC)cc1	/	/	/	4.0	/	-9.7	/
CC(C)Sc1n[nH]c(=O)n1-c1ccccc1	-2.4	-1.6	/	15.0	/	-3.4	/
NC(=O)N/N=C/c1ccc(N2CCOCC2)s1	4.4	-4.6	-1.3	-2.9	59.7*	1.8	-7.9
COc1ccc(C(=O)C2CCCN(C(=O)c3cccc(N4CCCC4=O)c3)C2)cc1OC (stereo not given)	1.1	/	-10.8	10.1	/	/	/
COc1cc(C(=O)NC2CCCc3ccccc32)cc(OC)c1OC (stereo not given)	0.6	-12.5	4.1	39.7	/	0.3	/
Cc1ccc(S(=O)(=O)O/N=C2\CCCc3ccccc32)cc1	2.8	-9.4	-7.0	24.6	-4.9	-6.7	/
CC(=O)Nc1ccc(-c2csc(NC(=O)C3CCN(S(=O)(=O)c4cccs4)CC3)n2)cc1	12.3	-0.9	3.7	/	70.1*	45.1	-1.1
Cc1oc(C(=O)O)cc1COc1ccc2c(C)cc(=O)oc2c1	-3.9	-13.4	-15.3	25.3	-5.3	-3.4	/
COc1ncnc2c1oc1nc(CC(C)C)c3c(c12)CCCC3	/	/	/	/	6.6	/	/
O=S(=O)(CC(CN1CCCCC1)N1CCCCC1)c1ccc2ccccc2c1 (stereo not given)	-0.2	/	70.6*	/	98.9*	/	?
